Assay results as given in ChEMBL document CHEMBL1151903, “Unique behavior of 2,6-bis(bromomethyl)naphthalene as a highly active organic DNA crosslinking molecule” (Bioorg Med Chem, 2009).
Calls of active or inactive are those of the source. The rule behind the calls is not given here.

Legend:
[1] = Stability in aqueous solution assessed as half life; type: physicochemical
In short: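 Compound at final 10 µM in 0.01 M sodium phosphate buffer pH 7.4/MeCN (4:1). Decomposition followed by reversed-phase RP-18 HPLC with UV detection, eluting with MeCN–H2O or MeOH–H2O; half-life taken from the decomposition rate.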

[2] = system: Salmonella enterica subsp. enterica; test: Mutagenic activity in Salmonella typhimurium TA92 assessed as crosslinking-associated increase in number of revertants after 2 days by Ames test; type: toxicity, organism-based; settings: salmonella enterica subsp. enterica serovar typhimurium, 48 h
In short: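 TA92 grown 15.5 h at 37 °C in nutrient broth/NaCl. Culture (0.1 mL) mixed with DMSO-diluted compound (50 µL) in 0.1 M sodium phosphate pH 7.4 and preincubated 20 min at 37 °C. Mixed into 0.6% soft agar and overlaid on minimal agar. Revertant colonies counted manually after 2 days at 37 °C; mean of six plates.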

CCRF-HSB-2 = test: Antiproliferative activity against human CCRF-HSB2 cells after 24 hrs by trypan blue exclusion assay; type: functional, cell-based; settings: CCRF-HSB-2, 24 h
In short: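 CCRF-HSB-2 cells in RPMI1640 with 10% fetal calf serum, 37 °C, 5% CO2, seeded at 3 × 10^5 cell/mL in 3 mL per well. Pre-incubated 24 h, then given compound as DMSO solution (3 µL per well) for 24 h. Trypan blue-excluding cells counted.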

Nucleic Acid [3] = test: Induction of […] DNA interstrand crosslinking activity at > 100 uM after 6 hrs by agarose gel electrophoresis; type: nucleic-acid assay
In short: (§1)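 Linearized pBluescript plasmid DNA (460 ng) exposed to compound in DMSO at 37 °C for 6 h. DNA recovered by EtOH precipitation and lyophilized, then taken up in 1 mM EDTA in 30% aqueous DMSO. Heat-denatured at 95 °C for 5 min and ice-quenched. Run on 1% agarose gel and stained with ethidium bromide.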

[4] = system: Salmonella enterica subsp. enterica; test: Mutagenic activity in Salmonella typhimurium TA100 assessed as crosslinking-associated increase in number of revertants after 2 days by Ames test; type: toxicity, organism-based; settings: salmonella enterica subsp. enterica serovar typhimurium, 48 h
Nucleic Acid [5] = test: Induction of […] DNA interstrand crosslinking activity at 10 uM after 6 hrs by agarose gel electrophoresis; type: nucleic-acid assay; in short: as §1
Nucleic Acid [6] = test: Induction of […] DNA interstrand crosslinking activity at 1 uM after 6 hrs by agarose gel electrophoresis; type: nucleic-acid assay; in short: as §1

| half-life [1] [h] | SMILES | Activity [2] | Activity [4] | further results |
| --- | --- | --- | --- | --- |
| 0.95 | ClCc1ccc2cc(CCl)ccc2c1 |  |  |  |
| < 0.167 | BrCc1ccc2cc(CBr)ccc2c1 | Active | Active | IC50 (CCRF-HSB-2): 4 µM; Activity (Nucleic Acid [3]): inactive |
| 10.5 | BrCc1ccc(CBr)c2ncccc12 |  |  |  |
| 5.5 | ClCc1ccc(CCl)c2ccccc12 |  |  |  |
| 12.8 | BrCc1ccc2nc(CBr)ccc2c1 |  |  |  |
| 0.567 | BrCc1ccc(CBr)c2ccccc12 | Active | Active | Activity (Nucleic Acid [5]): Active; Activity (Nucleic Acid [6]): Active |
